The record followed here is ChEMBL document CHEMBL1933030, “Conjugation of spermine enhances cellular uptake of the stapled peptide-based inhibitors of p53-Mdm2 interaction” (Bioorg Med Chem Lett, 2011).

Series [1] deals with Tumour suppressor p53/oncoprotein Mdm2 (Homo sapiens, UniProt Q00987). The experiment in a line: Inhibition of p53-MDM2 interaction by ELISA. Format: protein assay.
The subject of the next series is HeLa. The experiment in a line: Cellular uptake in human HeLa cells at 10 uM after 2 hrs by FACS analysis relative to control. It is filed as ADME, cell-based. The essentials: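 HeLa cells were exposed to fluorescein-labelled peptides at 10 μM and analysed by flow cytometry (FACS). Uptake was read as mean cellular fluorescence, shown as representative histograms, and normalized for comparison between peptides.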
In general terms: In flow cytometry, cells or beads pass a laser one at a time.

Sequence of Tumour suppressor p53/oncoprotein Mdm2 (P04637 whole entry): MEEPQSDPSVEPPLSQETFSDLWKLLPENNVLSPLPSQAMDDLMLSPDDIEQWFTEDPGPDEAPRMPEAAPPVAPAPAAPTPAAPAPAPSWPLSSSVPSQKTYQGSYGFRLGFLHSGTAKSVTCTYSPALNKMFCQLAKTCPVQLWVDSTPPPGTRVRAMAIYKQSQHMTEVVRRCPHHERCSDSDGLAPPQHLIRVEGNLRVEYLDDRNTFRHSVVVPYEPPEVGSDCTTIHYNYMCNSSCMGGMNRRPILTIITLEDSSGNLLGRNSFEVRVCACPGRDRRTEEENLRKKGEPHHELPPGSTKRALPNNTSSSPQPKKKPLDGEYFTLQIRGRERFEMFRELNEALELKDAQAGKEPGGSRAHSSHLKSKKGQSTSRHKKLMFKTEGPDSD
Sequence of Tumour suppressor p53/oncoprotein Mdm2 (Q00987 whole entry): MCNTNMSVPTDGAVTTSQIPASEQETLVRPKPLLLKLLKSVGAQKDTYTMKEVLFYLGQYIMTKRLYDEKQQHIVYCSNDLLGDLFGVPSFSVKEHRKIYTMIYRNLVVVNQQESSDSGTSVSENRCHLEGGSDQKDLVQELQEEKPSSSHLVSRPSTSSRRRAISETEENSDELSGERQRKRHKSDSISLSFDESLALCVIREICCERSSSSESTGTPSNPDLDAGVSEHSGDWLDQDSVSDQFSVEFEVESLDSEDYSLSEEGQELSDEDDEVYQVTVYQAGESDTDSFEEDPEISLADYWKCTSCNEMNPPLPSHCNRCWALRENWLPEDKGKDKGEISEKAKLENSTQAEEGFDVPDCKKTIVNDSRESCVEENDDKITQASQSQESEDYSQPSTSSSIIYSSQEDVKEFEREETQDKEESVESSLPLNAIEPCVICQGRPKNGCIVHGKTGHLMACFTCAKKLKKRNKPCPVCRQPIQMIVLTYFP

As for `CC(=O)N[C@@H](CC(C)C)C(=O)N[C@H](C(=O)N[C@@H](Cc1ccccc1)C(=O)N[C@@H](CS)C(=O)N[C@@H](Cc1cnc[nH]1)C(=O)N[C@@H](Cc1ccc(O)cc1)C(=O)N[C@@H](Cc1c[nH]c2ccccc12)C(=O)N[C@@H](C)C(=O)N[C@@H](CCC(N)=O)C(=O)N[C@@H](CC(C)C)C(=O)N[C@@H](CS)C(=O)N[C@@H](CO)C(N)=O)[C@@H](C)O`, in series [1], half-maximal inhibition (IC50) required 0.057 µM. That is a double-digit nanomolar value. Same read-out and setting: in the case of `CC(=O)N[C@@H](CC(C)C)C(=O)N[C@H](C(=O)N[C@@H](Cc1ccccc1)C(=O)N[C@H](CS)C(=O)N[C@@H](Cc1cnc[nH]1)C(=O)N[C@@H](Cc1ccc(O)cc1)C(=O)N[C@@H](Cc1c[nH]c2ccccc12)C(=O)N[C@@H](C)C(=O)N[C@@H](CCC(N)=O)C(=O)N[C@@H](CC(C)C)C(=O)N[C@@H](CS)C(=O)N[C@@H](CO)C(N)=O)[C@@H](C)O` it was 0.013 µM. Turning to `CC(C)C[C@H](NC(=O)CCCCCNC(=O)c1ccccc1-c1c2ccc(=O)cc-2oc2cc(O)ccc12)C(=O)N[C@H](C(=O)N[C@@H](Cc1ccccc1)C(=O)N[C@@H](CS)C(=O)N[C@@H](Cc1cnc[nH]1)C(=O)N[C@@H](Cc1ccc(O)cc1)C(=O)N[C@@H](Cc1c[nH]c2ccccc12)C(=O)N[C@@H](C)C(=O)N[C@@H](CCC(N)=O)C(=O)N[C@@H](CC(C)C)C(=O)N[C@@H](CS)C(=O)N[C@@H](CO)C(N)=O)[C@@H](C)O`, in the series on HeLa, the Drug uptake is given as 4.5%. Regarding `CC(C)C[C@H](NC(=O)CCCCCNC(=O)c1ccccc1-c1c2ccc(=O)cc-2oc2cc(O)ccc12)C(=O)N[C@H](C(=O)N[C@@H](Cc1ccccc1)C(=O)N[C@H](CS)C(=O)N[C@@H](Cc1cnc[nH]1)C(=O)N[C@@H](Cc1ccc(O)cc1)C(=O)N[C@@H](Cc1c[nH]c2ccccc12)C(=O)N[C@@H](C)C(=O)N[C@@H](CCC(N)=O)C(=O)N[C@@H](CC(C)C)C(=O)N[C@@H](CS)C(=O)N[C@@H](CO)C(N)=O)[C@@H](C)O`, the Drug uptake with HeLa is on record as 3.3%.

Broadly, the IC50 is the concentration that inhibits the measured activity by half.
